Measured values: ChEMBL document CHEMBL4340521, “Subtle modifications to a thieno[2,3-d]pyrimidine scaffold yield negative allosteric modulators and agonists of the dopamine D2 receptor” (Eur J Med Chem, 2019)
Activity calls are given as the source filed them. The calls are words filed in the database; no cut-off is given here.

How the values were obtained:
[1] = biological target: T1, D(2) dopamine receptor (Homo sapiens, UniProt P14416); experiment: (§1) Negative allosteric modulation of recombinant human D2L receptor expressed in Flp-In CHO cells assessed as inhibition of dopamine-induced reduction in forskolin stimulated cAMP accumulation by measuring intrinsic efficacy of the modulator preincubated for 30 mins followed by forskolin stimulation and measured after 30 mins by BRET assay; type: functional, cell-based
T1 sequence (P14416 whole entry): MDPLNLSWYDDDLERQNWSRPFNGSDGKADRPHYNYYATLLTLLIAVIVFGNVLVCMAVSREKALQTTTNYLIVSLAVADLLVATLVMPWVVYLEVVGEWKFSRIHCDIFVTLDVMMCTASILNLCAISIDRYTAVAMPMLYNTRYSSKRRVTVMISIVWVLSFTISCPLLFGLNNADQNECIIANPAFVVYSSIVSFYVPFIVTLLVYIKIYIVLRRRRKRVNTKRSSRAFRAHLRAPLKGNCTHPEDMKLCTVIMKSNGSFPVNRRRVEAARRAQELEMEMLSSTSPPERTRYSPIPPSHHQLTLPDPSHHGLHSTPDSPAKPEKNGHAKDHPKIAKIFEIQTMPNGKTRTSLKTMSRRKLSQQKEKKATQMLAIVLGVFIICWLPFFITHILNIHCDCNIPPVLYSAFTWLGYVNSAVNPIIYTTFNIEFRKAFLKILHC

[2] = biological target: T1, D(2) dopamine receptor; experiment: as §1, with “equilibrium dissociation constant” for “intrinsic efficacy of the modulator”; type: functional, cell-based
[3] = biological target: T1, D(2) dopamine receptor; experiment: as §1, with “modulation of dopamine” for “intrinsic”, “efficacy” for “efficacy of the modulator”; type: functional, cell-based
[4] = biological target: T1, D(2) dopamine receptor; experiment: as §1, with “net cooperativity factor” for “intrinsic efficacy of the modulator”; type: functional, cell-based
[5] = biological target: T1, D(2) dopamine receptor; experiment: as §1, with “equilibrium dissociation constant up to 100 uM” for “intrinsic efficacy of the modulator”; type: functional, cell-based
[6] = biological target: T1, D(2) dopamine receptor; experiment: Competitive antagonist activity at recombinant human D2L receptor expressed in Flp-In CHO cells assessed as inhibition of dopamine-induced reduction in forskolin stimulated cAMP accumulation preincubated for 30 mins followed by forskolin stimulation and measured after 30 mins by BRET assay; type: functional, cell-based; settings: read-out: pA2 (converted)
[7] = system: CHO; experiment: Modulation of dopamine-induced forskolin stimulated cAMP accumilation in hamster FlpIn CHO cells assessed as BRET signal at 100 uM preincubated for 30 mins followed by forskolin stimulation and measured after 30 mins by BRET assay relative to control; type: cell-based, Cricetinae; settings: Cricetulus griseus, 0.5 h, read-out: Activity
Outline: (§2)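 Wild-type FlpIn CHO cells lacking D2R, transfected with CAMYEL cAMP BRET biosensor. Compounds at 1-100 μM plus dopamine 10 μM added 30 min before stimulation, with or without 10 μM forskolin (final). Coelenterazine-h 5 μM final. BRET ratio 535/475 nm read 30 min after stimulation.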

[8] = system: CHO; experiment: Modulation of dopamine-induced forskolin stimulated cAMP accumilation in hamster FlpIn CHO cells assessed as BRET signal preincubated for 30 mins followed by forskolin stimulation and measured after 30 mins by BRET assay relative to control; type: cell-based; settings: cricetinae, 0.5 h; outline: as §2

Row | log(activity) [1] | Kb [2] [µM] | pKb [2] | Efficacy [3] | log(activity) [3] | Activity index [4] | log(activity) [4] | Activity [5] | Intrinsic activity [1] | Activity [8] | SMILES | Kb [6] [µM] | activity at 100 µM [7] [%]
1 | -3 | – | 3.89 | – | 0 | 0.39 | -0.41 | – | – | – | c1ccc(-c2csc3ncnc(NC4CCC4)c23)cc1 | – | –
2 | – | – | – | – | – | – | – | inactive | – | – | CCN(CC)c1ncnc2sc(C3CCCCC3)cc12 | – | –
3 | 0 | 19.5 | 4.71 | – | 0 | 0.24 | -0.61 | – | – | – | CCN(CC)c1ncnc2sc(C)c(C)c12 | – | –
4 | – | – | – | – | – | – | – | inactive | – | – | Cc1sc2ncnc(NC3CC3)c2c1C | – | –
5 | -3 | 60 | 4.22 | – | 0 | 0.27 | -0.57 | – | – | – | CCN(CC)c1ncnc2scc(-c3ccccc3)c12 | – | –
6 | 0 | 92.5 | 4.03 | – | 0 | 0.91 | -0.04 | – | – | – | CC(C)(C)Nc1ncnc2sc3c(c12)CCCC3 | – | –
7 | 0 | 4.23 | 5.37 | 0.17 | -0.76 | – | – | – | – | – | c1nc(N2CCCC2)c2c3c(sc2n1)CCCC3 | – | –
8 | 0 | 7.38 | 5.13 | – | 0 | 0.48 | -0.32 | – | – | – | c1nc(NC2CCC2)c2ccsc2n1 | – | –
9 | -0.22 | 6.35 | 5.92 | 0.43 | -0.37 | – | – | – | 0.6 | – | c1ccc(-c2cc3c(NC4CC4)ncnc3s2)cc1 | – | –
10 | – | – | – | – | – | – | – | inactive | – | – | c1ccc(Nc2ncnc3sc4c(c23)CCCC4)cc1 | – | –
11 | -3 | 21.4 | 4.67 | – | 0 | 0.22 | -0.65 | – | – | – | c1nc(NC2CC2)c2ccsc2n1 | – | –
12 | – | – | – | – | – | – | – | inactive | – | – | c1nc(NC2CCC2)c2cc(C3CCCCC3)sc2n1 | – | –
13 | 0 | 11.6 | 4.93 | 0.09 | -1.04 | – | – | – | – | – | c1nc(NC2CC2)c2c(C3CCCCC3)csc2n1 | – | –
14 | -0.13 | 6.01 | 5.22 | 0.28 | -0.55 | – | – | – | 0.75 | – | c1nc(NC2CC2)c2c3c(sc2n1)CCC3 | – | –
15 | 0 | 0.53 | 6.27 | 0.1 | -1 | – | – | – | – | – | c1nc(NC2CC2)c2c3c(sc2n1)CCCCCC3 | – | –
16 | – | – | – | – | – | – | – | inactive | – | – | CCN(CC)c1ncnc2sc3c(c12)CCCCC3 | – | –
17 | 0 | – | 5.72 | – | -3 | – | -3 | – | – | – | CCN(CC)c1ncnc2sc3c(c12)CCCC3 | – | –
18 | 0 | 0.88 | 6.05 | 0.03 | -1.48 | – | – | – | – | – | c1nc(NC2CC2)c2c3c(sc2n1)CCCC3 | – | –

The next lines start with the compound.

Row | SMILES | log(activity) [1] | Kb [2] [µM] | pKb [2] | Efficacy [3] | log(activity) [3] | Activity index [4] | log(activity) [4] | Activity [5] | Intrinsic activity [1] | Activity [8] | Kb [6] [µM] | activity at 100 µM [7] [%]
19 | c1nc(NC2CCC2)c2c(C3CCCCC3)csc2n1 | 0 | 2.92 | 5.53 | 0.03 | -1.55 | – | – | – | – | – | – | –
20 | CCN(CC)c1ncnc2sc(-c3ccccc3)cc12 | 0 | 0.9 | 6.04 | – | -3 | – | – | – | – | – | – | –
21 | c1ccc(-c2cc3c(NC4CCC4)ncnc3s2)cc1 | 0 | 4.5 | 5.35 | – | 0 | 0.28 | -0.55 | – | – | – | – | –
22 | CCN(CC)c1ncnc2scc(C3CCCCC3)c12 | – | – | – | – | – | – | – | inactive | – | – | – | –
23 | c1nc(NCC2CC2)c2c3c(sc2n1)CCCC3 | -0.06 | 1.19 | 5.92 | 0.29 | -0.54 | – | – | – | 0.86 | – | – | –
24 | c1nc(N2CCOCC2)c2c3c(sc2n1)CCCC3 | 0 | – | 3.9 | – | 0 | 1.66 | -0.22 | – | – | – | – | –
25 | c1nc(NC2CCC2)c2c3c(sc2n1)CCCCCC3 | 0 | 3.98 | 5.4 | 0.26 | -0.58 | – | – | – | – | – | – | –
26 | c1ccc(-c2csc3ncnc(NC4CC4)c23)cc1 | -3 | 1.93 | 5.72 | – | 0 | 0.32 | -0.47 | – | – | – | – | –
27 | c1nc(NC2CC2)c2c3c(sc2n1)CCCCC3 | 0 | 2.96 | 5.53 | 0.05 | -1.3 | – | – | – | – | – | – | –
28 | c1nc(N2CCNCC2)c2c3c(sc2n1)CCCC3 | -3 | 20 | 4.7 | – | 0 | – | – | – | – | – | 21.4 | –
29 | c1nc(N2CCCCC2)c2c3c(sc2n1)CCCC3 | 0 | 59.3 | 4.23 | – | 0 | – | – | – | – | Dose-dependent effect | – | 26
30 | c1nc(NC2CCC2)c2c3c(sc2n1)CCC3 | 0 | – | 3.99 | – | 0 | 0.57 | -0.25 | – | – | – | – | –
31 | Cc1sc2ncnc(NC3CCC3)c2c1C | – | 2.88 | 5.54 | 0.13 | -0.9 | – | – | – | – | – | – | –
32 | CCN(CC)c1ncnc2sc3c(c12)CCC3 | 0 | 0.74 | 6.13 | 0.14 | -0.85 | – | – | – | – | – | – | –
33 | c1nc(NC2CCCCC2)c2c3c(sc2n1)CCCC3 | – | – | – | – | – | – | – | inactive | – | – | – | –
34 | c1nc(NC2CCC2)c2c3c(sc2n1)CCCC3 | -0.72 | 0.57 | 6.25 | 0.22 | -0.65 | – | – | – | 0.19 | – | – | –
35 | CCN(CC)c1ncnc2sccc12 | 0 | – | 5.31 | 0.13 | -0.89 | – | – | – | – | – | – | –
36 | c1nc(NC2CC2)c2cc(C3CCCCC3)sc2n1 | – | – | – | – | – | – | – | inactive | – | – | – | –
37 | CCN(CC)c1ncnc2sc3c(c12)CCCCCC3 | 0 | 14.5 | 4.84 | – | -3 | – | – | – | – | – | – | 28
38 | c1nc(NC2CCC2)c2c3c(sc2n1)CCCCC3 | 0 | 0.91 | 6.04 | 0.06 | -1.22 | – | – | – | – | – | – | –
